# Results pooled from the literature.
SMILES,test,system,setting,measurement,result
CC[C@H](C)[C@H](NC(=O)[C@H](CC(C)C)NC(=O)[C@H](Cc1c[nH]c2ccccc12)NC(=O)[C@H](CCC(N)=O)NC(=O)[C@@H](NC(=O)[C@H](Cc1ccccc1)NC(=O)[C@H](C)NC(=O)[C@H](CCCCNC(=O)COCCOCCNC(=O)COCCOCCNC(=O)CC[C@H](NC(=O)CCCCCCCCCCCCCCCCCCC(=O)O)C(=O)O)NC(=O)[C@H](CCC(N)=O)NC(=O)[C@H](C)NC(=O)[C@@H](NC(=O)[C@H](CCCCN)NC(=O)[C@H](CC(=O)O)NC(=O)[C@H](CC(C)C)NC(=O)C(C)(C)NC(=O)[C@@H](NC(=O)[C@H](CO)NC(=O)[C@H](Cc1ccc(O)cc1)NC(=O)[C@H](CC(=O)O)NC(=O)[C@H](CO)NC(=O)[C@@H](NC(=O)[C@H](Cc1ccccc1)NC(=O)[C@@H](NC(=O)CNC(=O)[C@H](CCC(=O)O)NC(=O)C(C)(C)NC(=O)[C@@H](N)Cc1ccc(O)cc1)[C@@H](C)O)[C@@H](C)O)[C@@H](C)CC)[C@@H](C)CC)C(C)C)C(=O)N[C@@H](C)C(=O)NCC(=O)NCC(=O)N1CCC[C@H]1C(=O)N[C@@H](CO)C(=O)N[C@@H](CO)C(=O)NCC(=O)N[C@@H](C)C(=O)N1CCC[C@H]1C(=O)N1CCC[C@H]1C(=O)N1CCC[C@H]1C(=O)N[C@@H](CO)C(N)=O,,"human, plasma","subcutaneous, 5 mg, patients",Cmax,379 ng/mL
CC(=C/C=C/C(C)=C/C(=O)O)/C=C1\CCCc2ccccc21,,"human, plasma","oral, 5 mg, single dose, fasted, healthy volunteers",Cmax,46.9 ng/mL
N#Cc1cc(NC(=O)[C@H]2c3ccccc3C(=O)N(CC(F)(F)F)[C@@H]2c2cccnc2)ccc1F,general toxicity,beagle dog,"oral, multiple doses",NOAEL,30 mg/kg
C/N=c1\nc(-c2ccccc2)n(-c2ccccc2)s1,,Caco-2,"20 µM, 95 min",efflux ratio,0.962
NCC(=O)Nc1ccc(-n2nc(C(F)(F)F)cc2-c2ccc3c(ccc4ccccc43)c2)cc1,,"mouse, plasma","oral, 80 mg/kg, single dose",Tmax,10 h
Cc1ccccc1C(=O)NN=Cc1ccc(O)c(Br)c1,,"mouse, plasma","intraperitoneal, 0.8 mg/kg",Tmax,0.5 h
C[C@]12CC[C@H](n3ccnc3)CC1=CC[C@@H]1[C@@H]2CC[C@]2(C)C(n3cnc4ccccc43)=CC[C@@H]12.Cl.Cl,,"male CD-1 mouse, plasma","oral, 10 mg/kg",Tmax,17.3 h
Cc1nc2c(=O)n(C)c(=O)nc-2n(C)n1,,Caco-2,,efflux ratio,1
c1cc([C@H]2CC[C@]3(CC2)OO[C@]2(O3)C3CC4CC(C3)CC2C4)ccc1OCCN1CCOCC1,,"human, plasma","oral, 200 mg, patients",Cmax,339 ng/mL
COc1ccc(C[C@@H]2NC(=O)[C@H]([C@@H](C)O)NC(=O)[C@@H]3[C@@H]4CCN3C(=O)[C@@H]3Cc5cn(c6ccc(F)cc56)CCCCCCN(Cc5ccc(cc5)CCNC(=O)[C@]5(C)CCCN5C2=O)C(=O)CCC(=O)N[C@@H](C)C(=O)N[C@H](CNC(=O)CCCCC[N+](C)(C)C)C(=O)N[C@@H](Cc2cccc(c2)CNC(=O)CO4)C(=O)N3)cc1,,"human, plasma","oral, 200 mg, single dose",Cmax,7.84 nM
COc1ccc2[nH]cc(CCNc3nccc(Nc4cccc5c4ccn5C)n3)c2c1,,"mouse, plasma","intravenous, 9.5 mg/kg",Tmax,0.08 h
N=C(N)NCCC[C@@H](NC(=O)[C@@H](N)Cc1ccccc1)C(=O)N[C@@H](Cc1ccccc1)C(=O)N[C@@H](CCCCN)C(N)=O,,"human, plasma","subcutaneous, 15 mg, patients",Cmax,886 ng/mL
N=c1c2c(-c3ccccc3)c(-c3ccccc3)n(Cc3ccccc3)c2ncn1[C@H]1CC[C@H](O)CC1,,"male cynomolgus monkey, plasma","intravenous, 0.5 mg/kg, single dose",Vd,1.5 L/kg
